ChEMBL document CHEMBL1914423, “New imidazo[2,1-b]thiazole derivatives: synthesis, in vitro anticancer evaluation, and in silico studies” (Eur J Med Chem, 2011)

What was measured:
M14 = experiment: Antiproliferative activity against human M14 cells after 48 hrs by MTT assay; format: functional, cell-based; conditions: M14, 48 h
A498 = experiment: Anticancer activity against human A498 cells after 48 hrs by SRB assay; format: functional; conditions: A498, 48 h
Procedure, shortened: (§1)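 NCI five-dose screen. Cells in RPMI 1640 with 5% FBS and 2 mM L-glutamine, seeded at 5000–40,000 cells/well according to doubling time, then pre-incubated 24 h at 37 °C in 5% CO2. Drugs dissolved in DMSO, five concentrations by 10-fold or 1/2-log dilution. Cells fixed with TCA, SRB-stained, A515 read. IC50 solved from [(Ti−Tz)/(C−Tz)]×100 = 50.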

MCF7 = experiment: Anticancer activity against human MCF7 cells after 48 hrs by SRB assay; format: functional; conditions: MCF7, 48 h; procedure, shortened: as §1
NCI/ADR-RES = experiment: Anticancer activity against human NCI/ADR-RES cells after 48 hrs by SRB assay; format: functional
COLO 205 = experiment: Anticancer activity against human COLO205 cells after 48 hrs by SRB assay; format: functional; conditions: COLO 205, 48 h; procedure, shortened: as §1
HCC 2998 = experiment: Anticancer activity against human HCC2998 cells after 48 hrs by SRB assay; format: functional; conditions: HCC 2998, 48 h; procedure, shortened: as §1
LOX IMVI [1] = experiment: Antiproliferative activity against human LOXIMVI cells after 48 hrs by MTT assay; format: functional, cell-based
HOP-62 = experiment: Anticancer activity against human HOP62 cells after 48 hrs by SRB assay; format: functional; conditions: HOP-62, 48 h; procedure, shortened: as §1
SN12C = experiment: Anticancer activity against human SN12C cells after 48 hrs by SRB assay; format: functional
TK-10 = experiment: Anticancer activity against human TK10 cells after 48 hrs by SRB assay; format: functional; conditions: TK-10, 48 h
Procedure, shortened: (§2)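 NCI-60 five-dose mode: cells in RPMI 1640 with 5% FBS and 2 mM glutamine, plated at 5000–40,000 cells/well, and preincubated 24 h, with time-zero plates TCA-fixed. Drug given at five concentrations (10-fold or ½-log serial dilutions). Cold TCA fixation 60 min at 4 °C, SRB stain, Tris solubilization, A515. IC50 taken where [(Ti−Tz)/(C−Tz)]×100 = 50.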

SK-MEL-28 = experiment: Anticancer activity against human SK-MEL-28 cells after 48 hrs by SRB assay; format: functional; conditions: SK-MEL-28, 48 h
LOX IMVI [2] = experiment: Anticancer activity against human LOXIMVI cells after 48 hrs by SRB assay; format: functional; procedure, shortened: as §1
HCT-116 = experiment: Anticancer activity against human HCT116 cells after 48 hrs by SRB assay; format: functional; conditions: HCT-116, 48 h; procedure, shortened: as §1
ACHN = experiment: Anticancer activity against human ACHN cells after 48 hrs by SRB assay; format: functional; procedure, shortened: as §1
OVCAR-3 = experiment: Anticancer activity against human OVCAR3 cells after 48 hrs by SRB assay; format: functional; conditions: OVCAR-3, 48 h
U-251 = experiment: Anticancer activity against human U251 cells after 48 hrs by SRB assay; format: functional; conditions: U-251, 48 h; procedure, shortened: as §2
UO-31 = experiment: Anticancer activity against human UO31 cells after 48 hrs by SRB assay; format: functional; conditions: UO-31, 48 h; procedure, shortened: as §2
HOP-92 = experiment: Anticancer activity against human HOP92 cells after 48 hrs by SRB assay; format: functional; conditions: HOP-92, 48 h; procedure, shortened: as §1
A549 = experiment: Anticancer activity against human A549 cells after 48 hrs by SRB assay; format: functional; conditions: A549, 48 h; procedure, shortened: as §1
SR = experiment: Anticancer activity against human SR cells after 48 hrs by SRB assay; format: functional; procedure, shortened: as §2
[3] = Anticancer activity against human Hs 578T cells after 48 hrs by SRB assay; format: functional; procedure, shortened: as §1
Malme-3M = experiment: Anticancer activity against human MALME-3M cells after 48 hrs by SRB assay; format: functional; procedure, shortened: as §1
SNB-75 = experiment: Anticancer activity against human SNB75 cells after 48 hrs by SRB assay; format: functional; conditions: SNB-75, 48 h
RPMI-8226 = experiment: Anticancer activity against human RPMI8226 cells after 48 hrs by SRB assay; format: functional; conditions: RPMI-8226, 48 h
NCI-H522 = experiment: Anticancer activity against human NCI-H522 cells after 48 hrs by SRB assay; format: functional; conditions: NCI-H522, 48 h
DU-145 = experiment: Anticancer activity against human DU145 cells after 48 hrs by SRB assay; format: functional; conditions: DU-145, 48 h; procedure, shortened: as §1
SF-295 = experiment: Anticancer activity against human SF295 cells after 48 hrs by SRB assay; format: functional; conditions: SF-295, 48 h
CAKI-1 = experiment: Anticancer activity against human Caki1 cells after 48 hrs by SRB assay; format: functional; conditions: CAKI-1, 48 h; procedure, shortened: as §1
UACC-257 = experiment: Anticancer activity against human UACC257 cells after 48 hrs by SRB assay; format: functional; conditions: UACC-257, 48 h; procedure, shortened: as §2
SW-620 = experiment: Anticancer activity against human SW620 cells after 48 hrs by SRB assay; format: functional; conditions: SW-620, 48 h; procedure, shortened: as §2
[4] = read-out: LC50 (the source's name)

O=C(NCCNc1nccc(-c2c(-c3cccc(O)c3)nc3sccn23)n1)c1ccccc1O
IC50 (M14): 0.335 µM | GI50 (A498): 14.5 µM | TGI (A498): 33.7 µM | CC50 (A498; [4]): 78.1 µM | GI50 (MCF7): 4.03 µM | TGI (MCF7): 22.2 µM | CC50 (MCF7; [4]): > 100 µM | GI50 (NCI/ADR-RES): 5.05 µM | TGI (NCI/ADR-RES): 68.5 µM | CC50 (NCI/ADR-RES; [4]): > 100 µM | GI50 (COLO 205): 5.58 µM | TGI (COLO 205): 20.9 µM | CC50 (COLO 205; [4]): 66.1 µM | GI50 (HCC 2998): 3.55 µM | TGI (HCC 2998): 16.5 µM | CC50 (HCC 2998; [4]): > 100 µM | IC50 (LOX IMVI [1]): 2.65 µM | GI50 (HOP-62): 3.59 µM | LC50 (concentration killing 50% of starting cells) (HOP-62): > 100 µM | TGI (HOP-62): 32.5 µM | GI50 (SN12C): 2.84 µM | TGI (SN12C): 74.9 µM | CC50 (SN12C; [4]): > 100 µM | GI50 (TK-10): 11.6 µM | TGI (TK-10): 52.2 µM | CC50 (TK-10; [4]): > 100 µM | GI50 (SK-MEL-28): 0.161 µM | TGI (SK-MEL-28): 11.1 µM | CC50 (SK-MEL-28; [4]): 61.2 µM | GI50 (LOX IMVI [2]): 0.335 µM | TGI (LOX IMVI [2]): 16.4 µM | CC50 (LOX IMVI [2]; [4]): 75.1 µM | GI50 (HCT-116): 5.13 µM | TGI (HCT-116): > 100 µM | CC50 (HCT-116; [4]): > 100 µM | GI50 (ACHN): 3.89 µM | TGI (ACHN): > 100 µM | CC50 (ACHN; [4]): > 100 µM | GI50 (OVCAR-3): 3.35 µM | TGI (OVCAR-3): 30.3 µM | CC50 (OVCAR-3; [4]): > 100 µM | GI50 (U-251): 0.152 µM | TGI (U-251): 18.7 µM | CC50 (U-251; [4]): 64.6 µM | GI50 (UO-31): 5.68 µM | TGI (UO-31): 19.7 µM | CC50 (UO-31; [4]): 72.8 µM | GI50 (HOP-92): 9.74 µM | TGI (HOP-92): 34.7 µM | CC50 (HOP-92; [4]): > 100 µM | GI50 (A549): 11 µM | LC50 (concentration giving 50% net tumour cell kill) (A549): > 100 µM | TGI (A549): 49 µM | GI50 (SR): 5.94 µM | TGI (SR): > 100 µM | CC50 (SR; [4]): > 100 µM | GI50 [3]: 2.96 µM | TGI [3]: 26.9 µM | CC50 [3, 4]: > 100 µM | GI50 (Malme-3M): 0.433 µM | TGI (Malme-3M): 11.8 µM | CC50 (Malme-3M; [4]): 45.1 µM | GI50 (SNB-75): 2.65 µM | TGI (SNB-75): 20.5 µM | CC50 (SNB-75; [4]): > 100 µM | GI50 (RPMI-8226): 3.55 µM | LC50 (RPMI-8226): > 100 µM | TGI (RPMI-8226): > 100 µM | GI50 (NCI-H522): 4.83 µM | TGI (NCI-H522): 20.4 µM | CC50 (NCI-H522; [4]): 57 µM | GI50 (DU-145): 5.22 µM | TGI (DU-145): 43.3 µM | CC50 (DU-145; [4]): > 100 µM | GI50 (SF-295): 7.69 µM | TGI (SF-295): 27.2 µM | CC50 (SF-295; [4]): 83.9 µM | GI50 (CAKI-1): 3.71 µM | TGI (CAKI-1): 55.6 µM | CC50 (CAKI-1; [4]): > 100 µM | GI50 (UACC-257): 6.41 µM | TGI (UACC-257): 73.6 µM | CC50 (UACC-257; [4]): > 100 µM | GI50 (SW-620): 5.43 µM | TGI (SW-620): 49.5 µM | CC50 (SW-620; [4]): > 100 µM
